# The list is not random: actives were taken first. Their share in the collection is about 2.5%.
# PfG6PD inh = PfG6PD (Plasmodium falciparum) enzyme inhibition | inhibition, % at 20 µM | AID 504690 | 0.78% of 350,000 active | PfGluPho enzyme, NADPH resazurin-diaphorase fluorescence;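 active = inhibition reaching at least a set limit at 20 µM in the primary screen, cut at about 59% in these data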;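 also: 0% = DMSO wells with substrate and 100% = DMSO wells lacking glucose-6-phosphate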
# PHOSPHO1 inh = blocks human PHOSPHO1 phosphatase activity. 1.1% of 290,000 active. recombinant PHOSPHO1, absorbance phosphatase assay. Q8TCT1. inhibition, % at 13.3 µM; in the data active = inhibition above about 60%
# HKDC1 inh = HKDC1 (human) hexokinase inhibition. inhibition, % at 20 µM. AID 493160. recombinant HKDC1, G6PDH/diaphorase resazurin coupled fluorescence. 0.16% of 340,000 active. Q2TB90;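 active = inhibition above about 35% when tested at 20 µM, limit read from the data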;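 also: plate controls were DMSO wells with enzyme for no effect and DMSO wells lacking enzyme for full effect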
# Target sequence (Q2TB90 whole entry, looked up): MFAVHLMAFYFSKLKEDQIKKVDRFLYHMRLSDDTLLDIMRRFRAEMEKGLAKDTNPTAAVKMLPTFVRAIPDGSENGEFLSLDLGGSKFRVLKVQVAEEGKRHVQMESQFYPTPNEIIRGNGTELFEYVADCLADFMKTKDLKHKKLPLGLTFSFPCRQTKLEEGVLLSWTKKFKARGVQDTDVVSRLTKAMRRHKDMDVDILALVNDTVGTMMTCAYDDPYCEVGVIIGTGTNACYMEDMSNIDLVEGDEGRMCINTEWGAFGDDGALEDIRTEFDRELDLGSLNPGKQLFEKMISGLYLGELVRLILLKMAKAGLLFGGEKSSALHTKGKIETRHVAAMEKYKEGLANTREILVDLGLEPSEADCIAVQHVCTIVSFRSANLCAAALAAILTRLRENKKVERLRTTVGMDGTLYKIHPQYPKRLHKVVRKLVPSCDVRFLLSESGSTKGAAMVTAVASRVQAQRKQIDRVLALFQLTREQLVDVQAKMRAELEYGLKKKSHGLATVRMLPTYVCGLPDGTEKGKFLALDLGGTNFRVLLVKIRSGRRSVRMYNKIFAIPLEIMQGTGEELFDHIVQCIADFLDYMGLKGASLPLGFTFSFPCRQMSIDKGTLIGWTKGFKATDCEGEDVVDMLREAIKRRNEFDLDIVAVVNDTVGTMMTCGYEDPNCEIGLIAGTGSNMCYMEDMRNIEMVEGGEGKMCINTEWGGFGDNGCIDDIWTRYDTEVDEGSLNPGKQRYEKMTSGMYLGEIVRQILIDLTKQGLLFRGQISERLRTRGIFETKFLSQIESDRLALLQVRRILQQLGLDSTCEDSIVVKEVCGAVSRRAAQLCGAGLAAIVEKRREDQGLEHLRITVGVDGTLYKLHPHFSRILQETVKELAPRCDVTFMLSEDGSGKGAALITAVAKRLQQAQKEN
#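 Assay system: recombinant HKDC1 hexokinase; detection: coupled resazurin fluorescence, excitation 525 nm, emission 613 nm; benchmarks: DMSO-plus-enzyme-mix negative control, buffer-substituted positive control; compound dosing: single 20 µM dose; schedule: 90 min at room temperature in dark; also added: glucose plus 1 mM ATP as hexokinase substrates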
# EP2 modulator = modulators of human EP2 prostaglandin E2 receptor; induction, % at 25 µM; 0.83% of 260,000 active; EP2-expressing cells, cAMP HTRF FRET, PGE2 co-stimulation; P43116;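 active = compounds whose cAMP rise, as percent of the full-agonist control response, exceeds 60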;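 also: rat C6 glioma line stably carrying human EP2 under a CMV promoter; the protocol text gives 20 µM as final concentration; 100% = response of wells given 1 µM PGE2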
# TbHK1 inh = T. brucei hexokinase 1 inhibition; inhibition, % at 10 µM; AID 1430; 0.11% of 220,000 active; recombinant TbHK1, G6PDH-coupled NADH A340;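 active = inhibition of 50% or more in the single-dose primary screen; inactive = inhibition below 50%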
# EP2 antag = EP2 receptor (human) inhibition | C6 glioma cells expressing human EP2, cAMP TR-FRET; cells stimulated with saturating PGE2 | inhibition, % at 25 µM | 0.52% of 260,000 active | AID 1422;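 active = percent inhibition above 40 after rounding to a whole number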;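 also: rat C6 glioma host cells with rolipram phosphodiesterase inhibitor present; the protocol text gives 20 µM as final concentration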
# An asterisk follows results filed as active; . = no result given; + = active, no number; ! = not confirmed by another sample.
SMILES,PfG6PD inh,PHOSPHO1 inh,HKDC1 inh,EP2 modulator,TbHK1 inh,EP2 antag
Cc1cc(=O)[nH]c(NC2CCN(CC(=O)Nc3c(C)cccc3C)CC2)n1,.,.,.,-2,.,.
COc1cc(NC(=O)c2cc3nc(C4CC4)cc(C(F)(F)F)n3n2)c(OC)cc1Cl,-5,60*,1,9,-10,.
O=c1[nH][nH]c(=S)n1C1CCCCC1,95*,44,-6,-41,-6,8
CCOC(=O)C1=C(C)NC(=O)N[C@@H]1c1coc2cc(C)cc(C)c2c1=O,.,.,.,8,.,53*
CNC(=S)N/N=C/c1cccc(OCc2ccccc2F)c1,42,2,-7,-5,28,10
O=C(Nc1ccccc1)N1CCSc2cc(Cl)ccc21,-7,28,-3,17,0,1
O=C(CSc1nnc(-c2ccccc2Cl)o1)Oc1ccc(Br)cc1,0,5,-3,-1,-6,47*!
CCOc1cc(/C=C2\N=C(c3ccc(Cl)cc3)OC2=O)cc(Cl)c1OC(C)=O,.,.,.,-12,.,11
COc1ccc(C(=O)NCC2(c3ccc(OC)c(OC)c3)CCCC2)cc1OC,-10,.,.,.,.,.
CCOC(=O)/C(=N\Nc1ccc(Cl)cc1)c1csc(Nc2ccccc2)n1,12,49,5,29,-2,44*
COc1ccc(C(C)=O)cc1CSc1nc2ccccc2c(=O)n1-c1cccc(C)c1,-5,-8,-7,28,-14,9
N#Cc1c(SCc2cccc(Cl)c2)sc(C(=O)c2ccccc2)c1N,8,62*,1,40,19,15
O=C(/C=C/Nc1ccccc1)c1ccccc1,14,20,3,-18,-17,.
O=C1ON=C(c2ccc(Cl)cc2)/C1=C/c1ccc(O)cc1,-2,5,8,-65,-26,53*
Cc1[nH]c2ccc(C(=O)Nc3ccncc3)cc2c1C,53,10,3,.,.,.
O=[N+]([O-])c1ccc2c(c1)-c1ccccc1C2=NO,34,.,15,.,.,.
COc1cc(OC)cc(C(=O)Nc2sc3c(c2C#N)CCC3)c1,.,.,.,-9,.,10
O=C(CSc1nc2cc(Cl)ccc2s1)N1CCOCC1,.,.,.,-44,.,14
N#Cc1nc(-c2ccc(OCc3ccccc3)cc2)oc1NCCCn1ccnc1,13,7,2,-57,-4,40*
COc1ccccc1NC(=O)c1sc(NC(=O)Cc2ccc(Cl)cc2)c(C#N)c1C,.,.,.,18,.,14
Cc1cc(S(=O)(=O)N2CCCC(N(C)CCc3ccccn3)C2)c(C)s1 (stereo not drawn),.,75*,.,.,.,.
c1cc(-c2sc(-c3ccncc3)c(-c3ccncc3)c2-c2ccncc2)ccn1,20,50,2,-12,-38,41*!
CCc1ccc2[nH]c(=O)c(C(c3nnnn3C(C)(C)C)N3CCN(c4ccccc4F)CC3)cc2c1 (stereo not drawn),.,.,.,74*,.,11
Oc1c(Cl)cc(Cl)c2cccnc12,1,2,-4,21,13,7
CCC(CC)c1nnc(NC(=O)CCCOc2ccccc2)s1,.,.,.,62*,.,9
SMILES,PfG6PD inh,PHOSPHO1 inh,HKDC1 inh,EP2 modulator,TbHK1 inh,EP2 antag
CCSc1nnnn1-c1ccccc1,-31,3,-11,-1,-2,9
CN(C)CCN1C(=O)CC[C@@]2(C)C1=CC[C@H]1[C@H]2CC[C@@]2(C)[C@H]1CC[C@]2(C)O,.,.,.,6,.,50*
O=C1ON=C(c2ccccc2)/C1=C/c1ccc(O)cc1,-14,24,5,.,.,.
CC[C@H](Cn1ncc2ccccc2c1=O)NC(=O)CC1CCCCC1,.,.,.,11,.,.
O=C(N1CCC(c2ccncc2)CC1)C1(c2ccccc2)CC1,.,.,.,-35,.,4
c1ccc(-c2nnc(SCc3nc4ccccc4[nH]3)n2Cc2ccco2)nc1,3,72*,-9,-1,3,11
COC(=O)CCCC1=CC2=CC(=O)C(C)(OC(=O)c3cccs3)C(=O)C2=CN1Cc1ccc2c(c1)OCO2 (stereo not drawn),43,26,23,6,-39,19
Cc1ccc(NC(=O)C(=O)NCCN2CCN(S(C)(=O)=O)CC2)cc1C,-2,61*,-2,-11,-11,1
CCn1c2cc(C)oc2c2cnn(CC(=O)c3ccc4c(c3)OCCO4)c(=O)c21,.,.,.,-51,.,.
CC(C(=O)N1C2CCC1CC(c1ccc(F)cc1)C2)n1ncc2ccccc2c1=O (stereo not drawn),.,.,.,-16,.,.
COC(c1ccccc1)c1nnc(CCC(=O)NCCCc2ccccc2)o1 (stereo not drawn),14,39,-11,1,3,4
